The values that follow come from ChEMBL document CHEMBL3627632, “Novel 1,4-naphthoquinone-based sulfonamides: Synthesis, QSAR, anticancer and antimalarial studies” (Eur J Med Chem, 2015).

One test relates to Plasmodium falciparum. Nature of the test: Antimalarial activity against multidrug-resistant Plasmodium falciparum K1 infected in human erythrocytes after 48 hrs by [3H]hypoxanthine incorporation assay. The test is classed as functional, organism-based. Summed up: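 K1 parasites kept in RPMI 1640 with 20 mM HEPES, 32 mM NaHCO3, 10% human serum and 3% erythrocytes, at 37 °C under 3% CO2. Ring-stage culture (1.5% haematocrit, 1% parasitemia) was exposed to compound for 24 h at 0.1% DMSO final. 0.5 µCi [3H]hypoxanthine was then added for a further 24 h. Incorporation was scintillation-counted, and growth was expressed as treated/untreated cpm ×100.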

Another test deals with Vero. As to the kind of experiment: Cytotoxicity against African green monkey Vero cells after 4 days by GFP detection method. The test is classed as cell-based. The following applies: Chlorocebus sabaeus, 96 h. Summed up:
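Vero cells stably transfected with pEGFP-N1, kept in MEM with 10% heat-inactivated FBS, 2 mM L-glutamine, 1 mM pyruvate, 0.8 mg/mL geneticin at 37 °C, 5% CO2. Cells at 3.3 × 10^4 cells/mL added to compounds prediluted in 0.5% DMSO, 384-well, 4 days. GFP fluorescence read at ex 485/em 535 nm, day-0 background subtracted. IC50 from 6-point 3-fold dilution curves.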

Another test relates to A549. As to the kind of experiment: Cytotoxicity against human A549 cells after 48 hrs by MTT assay. The following applies: A549, 48 h. The test is classed as functional, cell-based. In outline: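 Adherent cells seeded at 10,000-20,000 per well and preincubated 24 h at 37 °C, 5% CO2. Serial dilutions of compound added in an equal volume of medium, DMSO as negative control, then 48 h further incubation. Surviving cells measured by MTT.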

The nature of test [1]: Cytotoxicity against human MOLT3 cells after 48 hrs by XTT assay. The test is classed as functional, cell-based. The settings on record: MOLT-3, 48 h. Summed up: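 Suspension MOLT-3 cells seeded at 10,000-20,000 per well and preincubated 24 h at 37 °C, 5% CO2. Compound serial dilutions added in an equal volume of medium, DMSO as negative control, then 48 h. Surviving cells measured by XTT. IC50 is the concentration inhibiting growth 50% relative to the DMSO control.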

A further test has as its system HepG2. Nature of the test: Cytotoxicity against human HepG2 cells after 48 hrs by MTT assay. The test is classed as functional, cell-based. The following applies: HepG2, 48 h. Summed up:
(§1)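 Adherent cells seeded at 10,000-20,000 per well and preincubated 24 h at 37 °C, 5% CO2. Serial dilutions of compound added in an equal volume of medium, DMSO as negative control, then 48 h further incubation. Surviving cells measured by MTT. IC50 is the concentration giving 50% growth inhibition relative to the DMSO control.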

The nature of test [2]: Cytotoxicity against HuCCa1 cells after 48 hrs by MTT assay. The test is classed as functional, cell-based. The settings on record: Homo sapiens, HuCC-A1, 48 h. Summed up: as §1
Setting [3] is: Plasmodium falciparum, K1, read-out: IC50.

The structures appear in SMILES notation. A value given as a limit tells only on which side of the number the result lay.

As for `O=C1C(Cl)=C(Nc2ccc(S(=O)(=O)NCCc3ccccn3)cc2)C(=O)c2ccccc21`, the IC50 entry in the test on Plasmodium falciparum was “Not Active”; with Vero, 99.9 µM; with A549, 31.4 µM; in test [1], 1.37 µM; in the test with HepG2 it was 10.3 µM; in test [2], 5.88 µM.

Take `O=C1C(Cl)=C(Nc2ccc(S(=O)(=O)NCCc3ccccc3)cc2)C(=O)c2ccccc21`: the IC50 entry with Plasmodium falciparum is “Not Active”; in the test with Vero it was > 107 µM; in the test on A549, 11.2 µM; in test [1] it was 2.18 µM; in the test with HepG2, 6.27 µM; in test [2] it was 4.93 µM.

With `COc1ccc(CCNS(=O)(=O)c2ccc(NC3=C(Cl)C(=O)c4ccccc4C3=O)cc2)cc1OC`, the IC50 in the test on Plasmodium falciparum (setting [3]) is 9.96 µM; in the test with Vero it was 21.1 µM; in the test with A549, 13 µM; in test [1], 2.05 µM; in the test with HepG2, 6.07 µM; in test [2], 5.5 µM.

As for `O=C1C(Cl)=C(Nc2ccc(S(=O)(=O)NCc3ccccn3)cc2)C(=O)c2ccccc21`, the IC50 result was “Not Active” in the test on Plasmodium falciparum; 10.8 µM with Vero; 5.88 µM with A549; 1.37 µM in test [1]; 3.3 µM with HepG2; 5 µM in test [2].

For `O=C1C(Cl)=C(Nc2ccc(S(=O)(=O)N3CCc4ccccc4C3)cc2)C(=O)c2ccccc21`, the IC50 stood at 14.7 µM with Plasmodium falciparum (setting [3]); 20.3 µM in the test on Vero; 48.4 µM with A549; 8.56 µM in test [1]; 36.9 µM in the test with HepG2; 57.8 µM in test [2].

In the case of `COc1cc2c(cc1OC)CN(S(=O)(=O)c1ccc(NC3=C(Cl)C(=O)c4ccccc4C3=O)cc1)CC2`, the IC50 was 2.8 µM with Plasmodium falciparum (setting [3]); 0.944 µM in the test with Vero; 20.2 µM with A549; 1.73 µM in test [1]; 14.4 µM with HepG2; 5.21 µM in test [2].

For `O=C1C(Cl)=C(Nc2cccc(S(=O)(=O)NCCc3ccccn3)c2)C(=O)c2ccccc21`, the IC50 entry is “Not Active” with Plasmodium falciparum; 20.2 µM in the test on Vero; 3.93 µM in the test on A549; 2.2 µM in test [1]; 5.13 µM in the test on HepG2; 5.77 µM in test [2].

As for `O=C1C(Cl)=C(Nc2cccc(S(=O)(=O)NCCc3ccccc3)c2)C(=O)c2ccccc21`, the IC50 with Plasmodium falciparum (setting [3]) came to 6.3 µM; with Vero, 3.85 µM; in the test on A549 it was 31.1 µM; in test [1], 3.3 µM; in the test on HepG2 it was 12.8 µM; in test [2], 9.47 µM.

For the compound `COc1ccc(CCNS(=O)(=O)c2cccc(NC3=C(Cl)C(=O)c4ccccc4C3=O)c2)cc1OC`, the IC50 with Plasmodium falciparum (setting [3]) is 10.1 µM; in the test on Vero it was 3.76 µM; in the test on A549 it was 27.2 µM; in test [1], 4.95 µM; with HepG2, 9.49 µM; in test [2], 8.5 µM.

For the compound `O=C1C(Cl)=C(Nc2cccc(S(=O)(=O)NCc3ccccn3)c2)C(=O)c2ccccc21`, the IC50 entry was “Not Active” in the test with Plasmodium falciparum; 2.82 µM in the test on Vero; 2.31 µM in the test with A549; 2.38 µM in test [1]; 4.56 µM in the test on HepG2; 3.66 µM in test [2].

As for `O=C1C(Cl)=C(Nc2cccc(S(=O)(=O)N3CCc4ccccc4C3)c2)C(=O)c2ccccc21`, the IC50 in the test with Plasmodium falciparum (setting [3]) was 7.27 µM; in the test with Vero it was 4.2 µM; with A549, 21.9 µM; in test [1] it was 1.92 µM; with HepG2, 11 µM; in test [2], 6.08 µM.

For `COc1cc2c(cc1OC)CN(S(=O)(=O)c1cccc(NC3=C(Cl)C(=O)c4ccccc4C3=O)c1)CC2`, the IC50 amounted to 8.79 µM in the test on Plasmodium falciparum (setting [3]); 11.2 µM in the test with Vero; 63.1 µM in the test with A549; 2.34 µM in test [1]; 43.3 µM in the test with HepG2; 26.4 µM in test [2].

`O[C@@H](c1cc(C(F)(F)F)nc2c(C(F)(F)F)cccc12)[C@H]1CCCCN1` (relative stereo) [(S,R)-MEFLOQUINE]: the IC50 in the test on Plasmodium falciparum (setting [3]) stood at 0.0269 µM.

Turning to `C[C@H]1[C@@H](O)O[C@@H]2O[C@@]3(C)CC[C@H]4[C@H](C)CC[C@@H]1[C@@]24OO3` [ARTENIMOL], the IC50 in the test with Plasmodium falciparum (setting [3]) is 0.00142 µM.

For the compound `COc1cccc2c1C(=O)c1c(O)c3c(c(O)c1C2=O)C[C@@](O)(C(=O)CO)C[C@@H]3O[C@H]1C[C@H](N)[C@H](O)[C@H](C)O1` [DOXORUBICIN], in test [2], the midpoint of inhibition, the IC50, lay at 0.42 µM.

For the compound `Cc1c2ccncc2c(C)c2c1[nH]c1ccccc12` [ELLIPTECINE], the IC50 with Vero was 4.05 µM.

In the case of `COc1cc([C@@H]2c3cc4c(cc3[C@@H](O[C@@H]3O[C@@H]5CO[C@@H](C)O[C@H]5[C@H](O)[C@H]3O)[C@H]3COC(=O)[C@H]23)OCO4)cc(OC)c1O` [ETOPOSIDE], the values for the IC50 (in test [1]; with HepG2) were 0.041 µM and 34 µM, respectively.
